SMARCA2 activ = increases SMARCA2 function in MMTV reporter cells | MG213 cells, MMTV-luciferase reporter, dexamethasone, overnight | activation, % at 9.1 µM | 1% of 370,000 active; in the data active means activation above about 7.8%;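 further: 0% = vehicle wells and 100% = reference activator wells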
MC4R antag cAMP = blocks human MC4R cAMP signaling. P32245. MC4R-expressing cells, MTII-stimulated cAMP, LANCE TR-FRET. inhibition, % at 6.5 µM. 0.48% of 360,000 active. AID 540295;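 active means inhibition above its plate's cutoff, the mean of tested wells on that plate plus 3 SD, cut at about 29% in these data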;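 further: 0% = Melanotan II alone and 100% = Melanotan II plus saturating MCL0020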
Target sequence (P32245 whole entry, looked up): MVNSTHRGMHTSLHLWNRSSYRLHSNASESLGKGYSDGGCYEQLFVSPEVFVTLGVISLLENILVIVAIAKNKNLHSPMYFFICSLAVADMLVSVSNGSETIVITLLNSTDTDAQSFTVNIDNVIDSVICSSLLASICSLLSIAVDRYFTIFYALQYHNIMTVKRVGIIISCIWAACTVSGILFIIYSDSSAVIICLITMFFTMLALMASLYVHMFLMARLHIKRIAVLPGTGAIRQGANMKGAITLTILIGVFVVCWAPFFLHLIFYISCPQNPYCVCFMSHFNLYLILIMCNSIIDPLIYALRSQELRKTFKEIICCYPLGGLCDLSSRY
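Test system: U2OS cells stably expressing human melanocortin 4 receptor (MC4R); also added: Melanotan II challenge; compound: 6.5 µM single dose; timing: 30-min compound preincubation, 1-h Melanotan II challenge, 1-h detection, room temperature; signal: Eu-cAMP/anti-cAMP TR-FRET, emission 671 nm; repeats: one well per compound, no replicates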
MPTP inh = blocks calcium-induced mitochondrial swelling | isolated mouse mitochondria, Ca2+ swelling absorbance, 30 min | inhibition, % at 10 µM | 1.4% of 360,000 active | AID 602449;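 active means inhibition of 50% or more, scaled per plate between neutral and stimulator controls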;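 further: 0% = DMSO wells given calcium and 100% = 1 mM EGTA wells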
ATG4B inh = ATG4B (human) cysteine protease inhibition. 0.51% of 340,000 active. ATG4B cleavage of LC3-PLA2, NBD-HPC fluorescence, 1 h. inhibition, % at 8.33 µM; in the data active means inhibition above about 40%
MC4R ag barr = human MC4R agonism via beta-arrestin | 0.98% of 360,000 active | AID 540308 | U2OS MC4R beta-arrestin complementation, luminescence; percent of melanotan II response, DMSO zero | activation, % at 8.9 µM | P32245;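 active means activation above a per-plate cutoff, the mean activation of sample wells on that plate plus 3 SD, cut at about 8% in these data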
SMARCA2 act conf = confirmation of SMARCA2 (BRM) function activators; shares compounds with SMARCA2 activ; MG213 cells, MMTV-luciferase with dexamethasone, luminescence, overnight; MG213 cells expressing E1A, Rb sequestered; DMSO wells 0%, reference activator 100%; 30% of 3,500 active; activation, % at 9.1 µM;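 active means activation above its plate's cutoff, the mean activation of tested wells plus 3 SD, cut at about 7.9% in these data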
GAL4-VP16 Luc = GAL4-VP16 reporter activation counter-screen | 41% of 3,500 active | shares compounds with SMARCA2 activ | HEK293 GAL4-VP16 pG5luc reporter, luciferase luminescence; scaled: DMSO wells 0%, SAHA wells 100% | activation, % at 9.1 µM | AID 686939;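 active means activation above the solvent-only control well mean plus 3 SD, averaged across control plates, cut at about 5.2% in these data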
Active calls of the source: *; x = not tested or not shown. Shown are actives, neighbours in structure and some others; about 4.1% of the full set was active somewhere.

SMILES	SMARCA2 activ	MC4R antag cAMP	MPTP inh	ATG4B inh	MC4R ag barr	SMARCA2 act conf	GAL4-VP16 Luc
Cc1c(Br)c([N+](=O)[O-])nn1CC(=O)Nc1ccccn1	3.7	5.8	1.0	-2.9	-0.6	x	x
Cc1cc(O)c(NC(=O)c2ccco2)cc1C	8.9*	4.3	3.4	-7.9	0.1	0.1	5.0
CC1C/C(=N/NC(=O)c2cccc(F)c2)c2ccc(O)cc2C1 (stereo unspecified)	9.2*	-5.5	-0.6	2.9	-0.1	-2.9	-0.5
O=C(N/N=C/c1ccccc1O)c1cccc(C(F)(F)F)c1	-3.0	6.5	35.5	1.4	-0.6	x	x
CCCCCCCCN1CCS(=O)(=O)N(Cc2ccc(OC)cc2)C(C(=O)OC)C1 (stereo unspecified)	-1.6	x	x	x	x	x	x
COC(=O)[C@]12C[C@H](CC(=O)NCC3CCCCC3)C(=O)N(Cc3ccc(Cl)cc3Cl)C1=C[C@H](COCc1ccccc1)O[C@@H]2C	-2.9	x	x	x	x	x	x
COc1ccc(Cl)c2sc(N(CCN(C)C)C(=O)CCS(=O)(=O)c3ccc(C)cc3)nc12	-0.9	-0.9	32.9	-12.6	0.7	x	x
CCC(C)NS(=O)(=O)c1ccc(S(=O)(=O)N(CC(=O)Nc2ccccc2)Cc2ccco2)cc1 (stereo unspecified)	-3.3	11.6	3.9	-10.3	-0.7	x	x
O=C(NCCc1ccccc1Cl)[C@@H]1CCCN1C(=O)[C@@H](NC(=O)N1CCOCC1)C1CCCCC1	-3.1	x	x	x	x	x	x
O=C(CCCc1ccccc1)Nc1ccc2c(c1)OCCO2	9.3*	-0.4	-2.0	0.9	1.2	4.5	8.8*
COc1ccc(Oc2nc(-c3ccccn3)nc3ccccc23)cc1	8.3*	2.8	0.5	22.2	0.1	-6.2	-1.5
CC(O)CN=c1cc(-c2ccccc2)oc2ccc(Cl)cc12 (stereo unspecified)	8.4*	-4.0	-0.3	-13.8	-2.5	18.1*	12.8*
COC(=O)C[C@@H]1CC[C@H]2[C@@H](COc3ccc(NS(=O)(=O)c4ccccc4F)cc3C(=O)N2C)O1	0.3	x	x	x	x	x	x
COC(=O)C1=C(C)N(Cc2ccccc2C(F)(F)F)C(=NCc2ccc(C(F)(F)F)cc2)NC1c1ccc(C(F)(F)F)cc1 (stereo unspecified)	-2.0	x	x	x	x	x	x
CCOC1=C2[C@@H](CN(S(=O)(=O)c3ccc(C)cc3)[C@H]2c2cccc3ccccc23)[C@H]2C(=O)N(C3CCCCC3)C(=O)[C@H]2C1	10.1*	x	2.6	x	x	-1.6	-0.9
N#Cc1cc(F)cc(OC[C@@H](O)CN2CCC(C(O)(c3ccccc3)c3ccccc3)CC2)c1	-0.9	x	x	x	x	x	x
COc1ccc(C2C(C(=O)N3CCN(c4ccccn4)CC3)CCC(=O)N2c2cc(OC)c(OC)c(OC)c2)cc1 (stereo unspecified)	8.0*	7.7	1.8	-8.8	-1.0	-0.4	2.5
c1ccc(Cc2cnc(N3CCN(Cc4cccc(-c5ccsc5)n4)CC3)nc2)cc1	-4.8	x	x	x	x	x	x
C[C@H](O)[C@@H]1CN2CCc3c([nH]c4c(-c5ccc6c(c5)OCO6)cccc34)[C@@H]2C[C@@H]1N(C)C(=O)c1ccccc1F	-4.2	x	x	x	x	x	x
Cc1ccc(NC(=O)CSc2nnc(-c3cccnc3)s2)cc1	-0.9	5.0	0.3	-3.3	-1.3	x	x
O=C(CCCN1C(=O)c2ccccc2C1=O)NCCCN1CCOCC1	-2.0	-1.1	0.7	-4.4	-0.9	x	x
Oc1ccc(Cl)c(CN2CCN(c3ncc(Cc4ccccc4)cn3)CC2)c1	-9.8	x	11.1	x	x	x	x
Cn1cccc1C(=O)OCc1ccc(C(C)(C)C)cc1	11.2*	-4.3	0.3	4.6	2.5	6.6	6.4*
CCSC1=C(C#N)C(c2ccc3c(c2)OCO3)C2=C(CCCC2=O)N1 (stereo unspecified)	-2.6	2.3	-3.8	-5.3	-2.1	x	x
O=C(Nc1cc2c(oc1=O)CCCC2=O)c1ccc(Cl)cc1	9.4*	-0.8	-0.2	13.5	0.3	4.9	1.8
SMILES	SMARCA2 activ	MC4R antag cAMP	MPTP inh	ATG4B inh	MC4R ag barr	SMARCA2 act conf	GAL4-VP16 Luc
COc1ccccc1NC(=O)NC1CCCc2ccccc21 (stereo unspecified)	-1.6	4.9	-0.4	8.5	-1.5	x	x
O=C(c1ccc([N+](=O)[O-])cc1)N1CCOCC1	3.7	-1.3	1.1	1.2	-0.1	x	x
Nc1nc2c(s1)CCCCCCCCCC2	-1.8	2.1	2.6	34.9	4.7	x	x
Cc1ccc(C(=O)Nc2nnc(C)s2)cc1	13.0*	-6.2	-2.4	-9.1	-2.3	6.3	16.4*
O=C(O)c1cc(-c2ccc3ccccc3n2)nc2ccccc12	13.2*	-1.2	0.0	5.2	-1.5	3.2	7.7*
COc1ccc(-c2noc(C3CCCN(C(=O)N[C@@H]4C[C@H]4c4ccccc4)C3)n2)cc1 (stereo partly specified)	-2.7	x	x	x	x	x	x
O=C(c1ccccc1)c1nnc(-c2ccccc2F)o1	11.1*	2.7	-1.0	9.8	0.7	7.6	1.4
O=C(N/N=C/c1cccnc1)c1ccco1	10.3*	10.4	2.9	2.7	-0.8	3.5	2.4
O=C(O)CCn1nnc(-c2cccs2)n1	0.5	6.5	-1.1	14.7	-2.2	x	x
CCCCNC(=O)C1CCN(Cc2ccc(OCc3ccccc3)c(OC)c2)CC1	9.4*	-4.7	1.2	-0.6	-1.3	2.5	6.2*
O=C(C(=O)N1CCN(S(=O)(=O)c2ccccc2)CC1)c1cccc(C(F)(F)F)c1	1.5	x	x	x	x	x	x
COc1ccc(Cn2cc3c(-c4ccc(F)cc4)nnc-3c3cc(OC)c(OC)cc32)cc1	22.1*	-1.3	4.3	-0.3	-0.1	46.6*	0.5
Cc1cc(=O)oc(C)c1C(=O)NNC(=O)C1(C)CC1Br (stereo unspecified)	8.9*	6.8	-1.0	3.4	1.4	3.1	0.0
O=C(NNC(=O)C1CC2CCC1C2)c1sc2ccccc2c1Cl (stereo unspecified)	8.4*	14.3	1.7	-9.9	-0.9	4.9	4.6
CCCNC(=S)Nc1ccc(Br)cc1	0.9	5.4	-0.1	5.5	-1.1	x	x
COc1ccc(CCNC(=O)C(=O)N/N=C/c2cccs2)cc1OC	14.2*	7.6	-1.8	-5.2	-0.6	-0.8	-0.6
COc1cc(/C=N/NC(=O)c2ccccn2)cc2c1OCO2	16.9*	-4.3	2.1	-7.0	1.2	8.5*	8.5*
CCCCCCCCN1C(=O)[C@@H](CC(=O)N2CCN(C(=O)c3ccco3)CC2)C[C@@]2(C(=O)OC)C1=C[C@H](C(C)C)O[C@@H]2C1CC1	-1.1	x	x	x	x	x	x
CCC1CCCCN1S(=O)(=O)c1ccc2c(c1)CCN2C(=O)C1CCC1 (stereo unspecified)	-1.9	1.1	0.1	-6.3	-0.3	x	x
O=C(/C=C/Sc1ccccc1)c1ccc(Cl)cc1	8.1*	3.6	-0.5	-4.8	-0.4	5.0	6.4*
COCCNc1c(-c2cc3ccc(C)c(C)c3[nH]c2=O)nc2ccccn12	10.1*	-7.6	0.0	1.0	-0.2	17.9*	6.4*
CC(=O)Nc1cc(C(=O)OCC(=O)c2ccccc2)ccc1C	8.3*	-14.3	-1.2	1.4	3.4	6.5	10.0*
